Test results taken from PMC6416488 (Protein and Peptide Letters, 2019).

Columns and labels:
[1] = biological target: T1, modified (acetylated) β-lg (Bos taurus, UniProt P02754); experiment: Intrinsic fluorescence quenching, binding constant and thermodynamics; design: species or system Bovine; conditions: modified B-LG
T1 sequence (P02754 17-178): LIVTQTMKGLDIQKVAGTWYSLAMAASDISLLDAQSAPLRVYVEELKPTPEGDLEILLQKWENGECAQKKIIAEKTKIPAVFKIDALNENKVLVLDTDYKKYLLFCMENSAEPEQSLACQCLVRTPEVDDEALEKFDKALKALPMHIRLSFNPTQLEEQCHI
Summary of the method: (§1)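 Proteins were acetylated at 10% w/v in water, 30 °C, pH 7.5–8.5, with acetic anhydride 0.5 g/g protein added over 30–90 min. They were dialysed 24 h against 20 mM phosphate pH 7.0, and lysine modification was checked by TNBS. β-lg was purified from cow milk (>97% by SDS-PAGE). Protein (1 μM) was mixed 1 min with test compound (0–2 μM). Intrinsic fluorescence was read at ex 290, em 310–700 nm. Kb and n came from a double-log Stern–Volmer plot, ΔH°/ΔS° from van't Hoff, and ΔG° from Gibbs.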

[2] = Solvent- and light-mediated curcumin degradation; type: physicochemical; conditions: absolute ethanol, 10 μM curcumin, absorbance 420 nm
Summary of the method: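 Test compound: 5 mM methanol stock diluted to 10 μM in absolute ethanol. Samples were held at room temperature either in darkness or under a 100 W lamp. Absorbance maximum at 420 nm was recorded at intervals within 30 min. Degradation rate was taken from the initial slope of a best-fit line.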

[3] = Effect of temperature on hydrolytic stability of curcumin; type: physicochemical; conditions: 80°C, 10 μM curcumin, 20 mM sodium phosphate buffer pH 7.0, 60 min, darkness
Summary of the method: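 Test compound: 1 mM methanol stock diluted to 10 μM in 20 mM sodium phosphate buffer pH 7.0. Kept in darkness at 4, 25, 37 or 80 °C for up to 60 min and sampled at set intervals. Fluorescence spectra were taken at excitation 420 nm, emission 440–700 nm, with slits 10/20. Maximum emission was followed over time, and the decomposition rate was taken from the initial slope of a linear fit.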

[4] = phase I trial, oral administration of 3.6 g/day; cited from earlier work
[5] = physiological pH; cited from earlier work
[6] = biological target: modified (acetylated) BSA (Bos taurus, UniProt P02769); experiment: Intrinsic fluorescence quenching, binding constant and thermodynamics; design: species or system Bovine; conditions: modified albumin
Sequence of modified (acetylated) BSA (P02769 25-607): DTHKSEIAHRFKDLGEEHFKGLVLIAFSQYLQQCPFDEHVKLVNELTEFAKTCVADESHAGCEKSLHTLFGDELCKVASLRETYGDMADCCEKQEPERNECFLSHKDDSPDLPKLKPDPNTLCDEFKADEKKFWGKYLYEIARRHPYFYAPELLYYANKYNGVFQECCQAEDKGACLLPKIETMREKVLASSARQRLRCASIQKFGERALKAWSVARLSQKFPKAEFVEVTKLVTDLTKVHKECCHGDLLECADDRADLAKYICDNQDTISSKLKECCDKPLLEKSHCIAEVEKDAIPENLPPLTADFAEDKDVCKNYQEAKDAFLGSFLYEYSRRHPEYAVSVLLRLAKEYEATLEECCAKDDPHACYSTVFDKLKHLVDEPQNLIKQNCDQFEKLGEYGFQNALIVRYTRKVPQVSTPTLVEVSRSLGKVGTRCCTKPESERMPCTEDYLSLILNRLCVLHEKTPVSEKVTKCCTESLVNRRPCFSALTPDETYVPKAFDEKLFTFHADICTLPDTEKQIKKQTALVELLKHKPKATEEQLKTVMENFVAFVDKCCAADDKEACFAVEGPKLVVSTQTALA
Summary of the method: as §1

[7] = tested on: PC12 cells; experiment: Intracellular ROS; type: cell-based, rat; conditions: 1 μM curcumin pretreatment 6 h, H2O2 125 μM 16 h, DCFH-DA
Summary of the method: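 PC12 cells were seeded at 20,000/well and pre-incubated 24 h, then switched to protein-free DMEM. They were pretreated 6 h with 1 μM test compound or its protein complex, then exposed to freshly prepared H2O2 (125 μM) for 16 h. DCFH-DA (10 μM) was added for 45 min at 37 °C. Cells were washed twice in PBS, and DCF fluorescence (ex 480/488, em 540/525 nm) was read by microplate reader. Controls were DMSO-treated cells. Results are mean ± S.E.M. of three experiments.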

[8] = without and in the presence of β-lg; ref 10d; cited from earlier work
[9] = biological target: T2, native (unmodified) β-lg (Bos taurus, UniProt P02754); experiment: Intrinsic fluorescence quenching, binding constant and thermodynamics; design: species or system Bovine; conditions: unmodified B-LG
T2 sequence (P02754 17-178): T1 sequence (P02754 17-178)
Summary of the method: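 Unmodified protein was used; β-lg was purified from fresh cow milk (>97% by SDS-PAGE). Protein (1 μM) in 20 mM sodium phosphate pH 7.0 was co-incubated 1 min with test compound (0–2 μM). Quenching was read at excitation 290 nm, emission 310–700 nm, slits 5/10 nm. Kb and n came from a modified Stern–Volmer double-log plot, ΔH° and ΔS° from the van't Hoff ln Kb vs 1/T slope and intercept, and ΔG° from the Gibbs equation. Data points are means of three determinations.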

[10] = extremely safe even at very high doses; cited from earlier work
[11] = ref 3b; cited from earlier work
[12] = biological target: native (unmodified) BSA (Bos taurus, UniProt P02769); experiment: Intrinsic fluorescence quenching, binding constant and thermodynamics; design: species or system Bovine; conditions: unmodified albumin
Sequence of native (unmodified) BSA (P02769 25-607): as above

[13] = tested on: SKNMC cells; experiment: MTT assay, in vitro anti-cancer activity; type: cell-based, human; conditions: 44 µM, 24 h
Summary of the method: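 SKNMC cells were grown in DMEM with 10% FBS and 1% penicillin–streptomycin at 37 °C, 5% CO2, 95% humidity. They were seeded at 20,000/well and pre-incubated 24 h. Medium was replaced with protein-free DMEM, and test compound in DMSO (0–50 μM), alone or protein-complexed, was added for 24 h. MTT (0.5 mg/mL) was added for 4 h, formazan was dissolved in DMSO, and A570 was read. Viability is relative to untreated cells; three separate experiments.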

1,7-bis(4-hydroxy-3-methoxyphenyl)-1,6- heptadiene-3,5-dione [curcumin]
ΔG° ([1]; 310 K (per Table S1)): -9.6836 ± 0.387 kcal/mol | N (number of curcumin binding sites) ([1]; Table 1): 1.347±0.042 | ΔH° ([1]; van't Hoff, 277-310 K): 2.227 ± 0.0225 kcal/mol | ΔS° ([1]; van't Hoff, 277-310 K): 0.161±0.006 J mol^-1·K^-1 | degradation in non-aqueous solvent [2]: did not degrade | initial curcumin population remained intact [3]: more than 40% | concentration of curcumin in plasma [4]: 11.1 nM | concentration of curcumin in target tissues [4]: 1300 nM | time to molecular fragmentation and degradation by hydrolysis [5]: ≤ 30 min | ΔG° ([6]; 310 K (per Table S1)): -4.6953 ± 0.141 kcal/mol | N (number of curcumin binding sites) ([6]; Table 1): 0.975±0.015 | ΔH° ([6]; van't Hoff, 277-310 K): -8.1783 ± 0.163 kcal/mol | ΔS° ([6]; van't Hoff, 277-310 K): -0.047±0.001 J mol^-1·K^-1 | effect on H2O2-induced intracellular ROS levels [7]: significantly reduced | curcumin half-life [8]: 30.8 min | ΔG° ([9]; 310 K (per Table S1)): -7.0335 ± 0.4218 kcal/mol | N (number of curcumin binding sites) ([9]; Table 1): 1.145±0.034 | ΔH° ([9]; van't Hoff, 277-310 K): -6.4892 ± 0.195 kcal/mol | ΔS° ([9]; van't Hoff, 277-310 K): 0.007±0.001 J mol^-1·K^-1 | safe dose [10]: 8 to 12 g/day | solubility in water [11]: about 11 ng/mL | ΔG° ([12]; 310 K (per Table S1)): -9.1702 ± 0.2751 kcal/mol | N (number of curcumin binding sites) ([12]; Table 1): 1.249±0.02 | ΔH° ([12]; van't Hoff, 277-310 K): 6.4971 ± 0.195 kcal/mol | ΔS° ([12]; van't Hoff, 277-310 K): 0.212±0.002 J mol^-1·K^-1 | cell viability [13]: 88%
